# Sampled rows, rich in hits. Any-hit rate of the full collection: about 2.6%.
# Platelet DG rel = modulates dense granule release in human platelets; inhibition, %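 (compounds screened at 7.5 µM in platelet-rich plasma)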; 300,000 compounds, 0.22% hits; human platelet-rich plasma, SFLLRN dense granule ATP release, luminescence; AID 1663;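 active = mean replicate score, as percent of positive control, at or above 50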
# SENP6 block = SENP6 protease inhibition; AID 2599; 330,000 compounds, 1.8% hits; inhibition, % at 10 µM; Q9GZR1; Recombinant SENP6 catalytic domain, aminoluciferin luminescence;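 active = inhibition above about 50% at the single tested dose, limit read from the data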;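 also: plate controls were DMSO wells with enzyme for no effect and DMSO wells lacking enzyme for full effect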
# SENP8 block-1 = blocks human SENP8 cleavage of Nedd8 substrate. Q96LD8. recombinant SENP8, Nedd8 substrate fluorescence. inhibition, % at 20 µM. 360,000 compounds, 0.64% hits; in the data active = inhibition mostly above about 40%, no sharp cut-off; inactive = mostly below about 27%
# SENP1 FRET inh = inhibitors of human SENP1 SUMO protease catalytic domain; Q9P0U3; recombinant SENP1 catalytic domain, CyPet-SUMO1-YPet FRET cleavage; 360,000 compounds, 0.21% hits; inhibition, % at 10 µM; AID 624204;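 active = inhibition at least 30% at 10 µM, raw YFP signal under a set limit, fluorescence ratio 0.5 to 1.5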;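 also: 0% = enzyme with DMSO and 100% = no enzyme wells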
# Target sequence (Q9P0U3 419-644 limits assumed): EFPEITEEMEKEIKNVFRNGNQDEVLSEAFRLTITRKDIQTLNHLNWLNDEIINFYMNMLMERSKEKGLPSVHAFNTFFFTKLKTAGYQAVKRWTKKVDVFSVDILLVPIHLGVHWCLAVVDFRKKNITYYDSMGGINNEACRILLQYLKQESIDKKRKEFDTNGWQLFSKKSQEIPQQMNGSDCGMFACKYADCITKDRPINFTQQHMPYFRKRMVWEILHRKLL
#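 Test system: recombinant human SENP1 catalytic domain, His6-tagged / Medium: pH 8 Tris buffer with EDTA, NaCl, BME, BSA, NP40, catalase / Also added: SUMO1 FRET substrate flanked by Cypet and Ypet, 25 nM / Times: 50 min reaction at room temperature / Signal: FRET, CFP and YFP emission / Control set: no-enzyme low control and enzyme-plus-DMSO high control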
# SENP8 block-2 = blocks the human protease SENP8; 330,000 compounds, 1.2% hits; purified SENP8, Z-RLRGG-aminoluciferin cleavage, luminescence; AID 2540; Q96LD8; inhibition, % at 10 µM; in the data active = inhibition above about 50%
# SENP7 block = SENP7 protease inhibition; AID 434973; 330,000 compounds, 1.5% hits; inhibition, % at 5 µM; recombinant SENP7, Z-RLRGG-aminoluciferin luminescence, 40 min;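 active = inhibition above about 50% at the single test dose, limit read from the data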;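 also: plate controls were DMSO with enzyme for no effect and no enzyme buffer wells for full effect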
# Target sequence (Q9BQF6 706-1050 limits assumed): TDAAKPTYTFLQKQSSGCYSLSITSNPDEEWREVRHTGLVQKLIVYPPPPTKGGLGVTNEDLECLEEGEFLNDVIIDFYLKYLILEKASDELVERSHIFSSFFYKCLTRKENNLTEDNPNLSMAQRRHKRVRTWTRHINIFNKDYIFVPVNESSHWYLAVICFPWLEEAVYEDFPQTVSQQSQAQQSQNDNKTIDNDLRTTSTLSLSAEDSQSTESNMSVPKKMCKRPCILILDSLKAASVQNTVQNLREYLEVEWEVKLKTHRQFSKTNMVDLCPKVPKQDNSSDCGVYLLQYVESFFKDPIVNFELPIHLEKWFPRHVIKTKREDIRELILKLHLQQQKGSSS
# SENP8 confirm = confirmation of human SENP8 protease inhibitors; shares compounds with SENP7 block; Recombinant SENP8, Z-RLRGG-aminoluciferin luminescence, 60 min; inhibition, % at 12.5 µM; 6,200 compounds, 40% hits; AID 488912;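 active = mean inhibition across replicates above about 50%, limit read from the data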
# SENP6 confirm = human SENP6 inhibition, confirmed | AID 488915 | 6,200 compounds, 58% hits | inhibition, % at 12.5 µM | shares compounds with SENP7 block | recombinant SENP6, Z-RLRGG-aminoluciferin luminescence
# SENP7 confirm = confirmation of human SENP7 protease inhibitors. recombinant SENP7, Z-RLRGG-aminoluciferin luminescence, 40 min. inhibition, % at 12.5 µM. shares compounds with SENP7 block. AID 488917. 6,200 compounds, 69% hits
# Casp3 SENP sel = caspase-3 inhibition (SENP selectivity assay); shares compounds with SENP7 block; purified caspase-3, Z-DEVD-aminoluciferin luminescence, 60 min; inhibition, % at 12.5 µM; 6,200 compounds, 60% hits;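 active = mean inhibition above about 50%, limit read from the data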;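 also: plate controls were enzyme with DMSO for no effect and wells without caspase-3 for full effect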
# Luc interf = interferes with luciferase luminescence in SENP counter-screen | AID 488919 | 6,200 compounds, 39% hits | inhibition, % at 12.5 µM | Pre-incubated SENP8/Z-RLRGG-aminoluciferin, luciferase luminescence interference | shares compounds with SENP7 block;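 active = mean inhibition above about 50% when retested at one dose, limit read from the data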;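 also: plate controls were DMSO wells with completed reaction for no effect and substrate without enzyme for full effect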
# * marks the source's active call; other numbers are inactive results; i = inactive; / = no result shown.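 The calls were made as follows, unless noted: active = mean inhibition above about 50% in the one-dose retest (limit read from the data); inactive = the rest.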
SMILES,Platelet DG rel,SENP6 block,SENP8 block-1,SENP1 FRET inh,SENP8 block-2,SENP7 block,SENP8 confirm,SENP6 confirm,SENP7 confirm,Casp3 SENP sel,Luc interf
O=C(NC(=S)Nc1cccnc1Cl)c1ccc(Cl)cc1,2,67*,-5,2,46,46,25,23,46,48,53*
CC1=NN(c2ccccc2)C(=O)/C1=C/c1cccs1,-4,9,16,0,-1,19,/,/,/,/,/
CCCNC(=O)CN1C(=O)c2ccccc2Sc2ncccc21,-2,18,17,3,6,0,/,/,/,/,/
C(=C\c1ccccc1)/C=N/N1CCN(c2ccccn2)CC1,7,74*,18,1,40,56*,39,52*,32,62*,29
O=[N+]([O-])c1ccc2nc(-c3ccccc3)n(OCc3ccc(Cl)cc3)c2c1,0,86*,15,4,66*,84*,11,11,11,11,0
CCOC(=O)c1[nH]c2ccc(C)cc2c1N,13,50*,-310,6,24,-2,54*,54*,88*,82*,72*
Cc1ccc(C)c(-c2nc3ccc(N)cc3[nH]2)c1,-1,11,-270,-19,-6,1,/,/,/,/,/
CN(C)c1ccc(/C=C/C(=O)c2ccccc2O)cc1,8,92*,14,57,86*,89*,18,27,14,8,-2
O=C(/C=C\Nc1cccc(F)c1)c1ccc2c(c1)OCO2,25,94*,-182,-57,56*,96*,79*,87*,92*,84*,28
Clc1ccc(-c2nnc(-c3ccco3)o2)cc1,-2,63*,-188,3,52*,73*,36,41,59*,54*,0
COC(=O)Cn1c(C(=O)N2CCCC2)cc2c1C[C@H]1CN(C(=O)c3ccccc3)[C@@](Cc3ccc(OC)cc3)(C(=O)OC)[C@@H]21,/,/,-9,1,/,/,/,/,/,/,/
CCOc1ccc(NC(=O)Nc2ccon2)cc1,31,55*,-3,-1,15,54*,22,21,67*,74*,23
COc1cccc(-c2cc(C(=O)Nc3cccnc3)no2)c1,7,55*,3,-4,65*,80*,47,78*,93*,83*,29
C=CCNC(=O)NC(=O)CN1C(=O)NC(c2ccccc2)(c2ccccc2)C1=O,12,0,4,-3,-1,1,/,/,/,/,/
CC(C)Oc1ccc2c(=O)c(-c3ccccc3)coc2c1,11,68*,1,2,61*,71*,7,25,52*,36,13
COCCn1c(N)c(C(=O)OCc2ccccc2)c2nc3ccccc3nc21,-2,73*,-284,-87,61*,45,-14,8,8,-6,0
COc1ccsc1NC(=O)OCc1ccc(Cl)cc1,1,50*,2,-5,49,38,58*,56*,84*,55*,62*
CS(=O)(=O)N1N=C(c2cccs2)CC1c1ccccc1 (centres undefined),3,19,-1,-1,-1,2,/,/,/,/,/
C=CCC[C@H](Cc1ccc(F)cc1)C(=O)OC[C@@H](Cc1c[nH]c2ccccc12)NC(=O)[C@@H](CC=C)CC(=O)NCCO,/,6,8,2,-14,-6,/,/,/,/,/
O=C(Nc1nnc(CSCc2ccc(F)cc2)s1)c1ccc([N+](=O)[O-])cc1,-23,4,1,2,-8,-8,/,/,/,/,/
Cc1nc2cc(-c3ccc(F)cc3)[nH]n2c(=O)c1C,3,19,-86,1,4,8,/,/,/,/,/
COc1cccc(C(=O)/C=C/Nc2cc(C)ccc2O)c1,13,92*,-15,-30,84*,101*,5,92*,99*,72*,87*
CCN(CC)S(=O)(=O)c1cccc(-c2nnc(-c3ccc(C)cc3)o2)c1,1,3,1,0,3,10,/,/,/,/,/
COc1cc(C(=O)NNC(=O)COc2cccc(F)c2)ccc1OCC(=O)N1CCOCC1,/,-1,20,2,0,10,/,/,/,/,/
CC(/C=N\NC(=O)c1cc(C)oc1C)=C\c1ccccc1,-3,-14,14,-1,72*,82*,14,19,24,25,7
SMILES,Platelet DG rel,SENP6 block,SENP8 block-1,SENP1 FRET inh,SENP8 block-2,SENP7 block,SENP8 confirm,SENP6 confirm,SENP7 confirm,Casp3 SENP sel,Luc interf
CN(CC(=O)Nc1cccc(F)c1)CC(=O)Nc1ccccc1[N+](=O)[O-],/,13,10,0,-2,-2,/,/,/,/,/
CCc1nc2ccccc2c(C(=O)OCC(=O)C(C)(C)C)c1C,-3,-28,3,-1,-4,-7,/,/,/,/,/
CC1=CC(C)(C)N(C(=O)CNC2CCCC2)c2cc(C)ccc21,-6,-14,4,1,-2,-3,/,/,/,/,/
CCOc1ccccc1CNC(=O)Cn1ccc2cc(S(=O)(=O)N3CCC(C)CC3)ccc21,-7,13,-5,-1,-2,1,/,/,/,/,/
c1ccc(-c2onc3cc4c(cc23)OCCO4)cc1,31,89*,-183,-158,78*,76*,9,92*,101*,86*,92*
CC(C(=O)Nc1ccc2c(c1)OCO2)N1CCC(N2CCCCC2)CC1 (centres undefined),/,1,8,-4,2,1,/,/,/,/,/
Cc1ccc(-c2nc3cc(NC(=O)C(C)C)ccc3o2)cc1,-9,76*,-491,0,35,84*,1,6,7,13,10
COc1ccccc1N1C(=O)N(C(C)=O)C2C1Nc1ccccc1N2C (centres undefined),-3,70*,-23,-30,46,-5,1,2,1,3,-4
Cc1ccccc1-c1nc2sc3c(c2c(=O)n1N)CCCC3,-2,5,-28,-3,7,-5,/,/,/,/,/
CC(=O)Nc1ccc2nc(C3CC3)n(Cc3ccc(Cl)cc3)c(=O)c2c1,2,26,-12,1,17,13,/,/,/,/,/
